Tests used:
[1] = target: T1, Sodium/glucose cotransporter 2 (Mus musculus, UniProt Q923I7); assay: Inhibition of mouse SGLT2-mediated [14C]alpha-methylglucopyranoside uptake by cell based assay
T1 sequence (Q923I7 whole entry): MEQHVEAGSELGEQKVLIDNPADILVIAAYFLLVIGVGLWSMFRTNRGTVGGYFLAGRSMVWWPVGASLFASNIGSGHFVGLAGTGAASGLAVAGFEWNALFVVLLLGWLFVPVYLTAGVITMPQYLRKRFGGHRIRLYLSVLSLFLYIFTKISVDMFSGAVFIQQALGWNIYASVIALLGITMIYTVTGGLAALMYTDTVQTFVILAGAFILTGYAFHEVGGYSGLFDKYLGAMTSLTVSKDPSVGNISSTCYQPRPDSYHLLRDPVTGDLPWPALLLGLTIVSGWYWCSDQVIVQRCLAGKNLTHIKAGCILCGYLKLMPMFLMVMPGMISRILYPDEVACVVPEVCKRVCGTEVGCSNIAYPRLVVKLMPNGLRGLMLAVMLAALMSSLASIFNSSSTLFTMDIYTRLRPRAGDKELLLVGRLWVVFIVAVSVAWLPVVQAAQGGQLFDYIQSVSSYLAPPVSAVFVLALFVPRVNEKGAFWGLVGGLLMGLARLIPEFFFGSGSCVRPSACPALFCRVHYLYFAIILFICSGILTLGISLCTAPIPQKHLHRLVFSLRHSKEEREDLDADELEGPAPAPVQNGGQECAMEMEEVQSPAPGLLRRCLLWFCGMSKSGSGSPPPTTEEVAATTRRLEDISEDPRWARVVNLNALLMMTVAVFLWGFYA

[2] = target: T2, Sodium/glucose cotransporter 2 (Homo sapiens, UniProt P31639); assay: Inhibition of human SGLT2 expressed in HEK293 cells assessed as inhibition of [14C]alpha-methylglucopyranoside uptake; format: cell-based
T2 sequence (P31639 whole entry): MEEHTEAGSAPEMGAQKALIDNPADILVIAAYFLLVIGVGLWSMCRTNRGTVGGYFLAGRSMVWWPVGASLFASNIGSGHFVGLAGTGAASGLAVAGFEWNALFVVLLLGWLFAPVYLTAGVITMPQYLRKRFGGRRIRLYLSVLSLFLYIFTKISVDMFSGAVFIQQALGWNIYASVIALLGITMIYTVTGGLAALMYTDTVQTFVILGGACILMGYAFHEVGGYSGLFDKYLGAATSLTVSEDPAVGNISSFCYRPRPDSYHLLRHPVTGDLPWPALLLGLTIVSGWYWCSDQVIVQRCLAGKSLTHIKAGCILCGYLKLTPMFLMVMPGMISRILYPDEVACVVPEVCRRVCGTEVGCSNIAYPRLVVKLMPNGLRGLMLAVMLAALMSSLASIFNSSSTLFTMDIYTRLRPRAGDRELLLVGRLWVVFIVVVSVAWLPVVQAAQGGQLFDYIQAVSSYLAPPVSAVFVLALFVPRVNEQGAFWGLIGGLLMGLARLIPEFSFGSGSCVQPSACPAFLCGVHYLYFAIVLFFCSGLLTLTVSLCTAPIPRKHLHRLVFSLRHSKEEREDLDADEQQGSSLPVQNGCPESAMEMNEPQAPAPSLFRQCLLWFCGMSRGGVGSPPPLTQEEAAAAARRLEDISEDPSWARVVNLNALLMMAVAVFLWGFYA
Method in brief: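 Cells stably expressing human SGLT2 were used to measure sodium-coupled uptake of [14C]α-methylglucopyranoside, a metabolically stable SGLT-specific glucose analogue. Uptake was measured across increasing compound concentrations, and IC50 was derived from the inhibition of uptake.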

Structure (SMILES) | IC50 [1] [nM] | IC50 [2] [nM]
COC1O[C@@H](c2ccc(Cl)c(Cc3ccc(O[C@H]4CCN(C)C4)cc3)c2)[C@H](O)[C@@H](O)[C@@H]1O (mixture of isomers) | 92 | 170
CCOc1ccc(Cc2cc([C@@H]3OC(O)[C@@H](O)[C@H](O)[C@H]3O)ccc2Cl)cc1 (mixture of isomers) | 100 | 280
CCOc1ccc(Oc2cc([C@@H]3OC(OC)[C@@H](O)[C@H](O)[C@H]3O)ccc2Cl)cc1 (mixture of isomers) | 1900 | 2400
CCOc1ccc(-c2cccc([C@@H]3OC(OC)[C@@H](O)[C@H](O)[C@H]3O)c2)cc1 (mixture of isomers) | 1900 | 4600
CCOc1ccc(Cc2cc([C@@H]3OC(OCc4ccccc4)[C@@H](O)[C@H](O)[C@H]3O)ccc2Cl)cc1 (mixture of isomers) | 330 | 620
CCOc1ccc(Cc2cccc([C@@H]3OC(OC)[C@@H](O)[C@H](O)[C@H]3O)c2)cc1 (mixture of isomers) | 220 | 1100

Other lines, results leading:

IC50 [1] [nM] | IC50 [2] [nM] | Structure (SMILES)
9200 | > 30000 | CCOc1ccc(Cc2cc([C@H]3OC(OC)[C@H](O)[C@@H](O)[C@@H]3O)ccc2Cl)cc1 (stereo partly drawn)
60 | 150 | COC1O[C@@H](c2ccc(Cl)c(Cc3ccc(Oc4nccs4)cc3)c2)[C@H](O)[C@@H](O)[C@@H]1O (mixture of isomers)
19 | 58 | CCOc1ccc(Cc2cc([C@@H]3OC(OCC)[C@@H](O)[C@H](O)[C@H]3O)ccc2Cl)cc1 (mixture of isomers)
220 | 600 | CCOc1ccc(Cc2cc([C@@H]3OC(OC)[C@H](F)[C@H](O)[C@H]3O)ccc2Cl)cc1 (mixture of isomers)
9.5 | 36 | COC1O[C@@H](c2ccc(Cl)c(Cc3ccc(OCCO)cc3)c2)[C@H](O)[C@@H](O)[C@@H]1O (mixture of isomers)
16 | 45 | COCCOc1ccc(Cc2cc([C@@H]3OC(OC)[C@@H](O)[C@H](O)[C@H]3O)ccc2Cl)cc1 (mixture of isomers)
2200 | 3600 | CCOc1ccc(Cc2cc([C@@H]3OC(OCCN(C)C)[C@@H](O)[C@H](O)[C@H]3O)ccc2Cl)cc1 (mixture of isomers)
8 | 32 | COC1O[C@@H](c2ccc(Cl)c(Cc3ccc(O)cc3)c2)[C@H](O)[C@@H](O)[C@@H]1O (mixture of isomers)
